Data taken from PMC11904481 (ESMO Open, 2025).
Read-outs that look alike come from different tables or passages of the source.

What was measured:
[1] = test system: patients with locally advanced unresectable or metastatic, relapsed and/or refractory nonhematological malignancies; assay: Phase I dose escalation: MTD / DLT determination; type: in vivo, human
How it was run: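 I.v. test compound started at 0.45 mg/kg weekly in 28-day cycles (1 h infusion). Accelerated titration used single-patient cohorts with 100% increments up to 3.6 mg/kg, then 3 + 3 cohorts above 3.6 mg/kg. Schedule 2: weekly, 4 h infusion (minimum 2 h). Schedule 3: days 1, 4, 8 (later also 11, 15) of 21-day cycles, ≥4 h infusion, ≥6 h for doses >9.6 mg/kg. MTD/RP2D derived from DLTs.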

ERK1/2 kinase = conditions: read-out: enzymatic IC50; cited from earlier work
[2] = test system: patient-derived xenograft (PDX) models of esophageal squamous cell carcinoma; conditions: cited from earlier work
ERK1/2 = conditions: cell lines; cited from earlier work
[3] = test system: patients with locally advanced unresectable or metastatic, relapsed and/or refractory nonhematological malignancies; assay: Phase I clinical activity; type: in vivo, human
How it was run: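 Open-label multicenter dose escalation in adults with MAPK-altered or 11q-AMP solid tumors. The test compound was given i.v. on three schedules: weekly per 28-day cycle at 0.45-5.4 mg/kg (1-2 h infusion) or 4.8-9.6 mg/kg (4 h); or on days 1, 4, 8 (±11, 15) per 21-day cycle at 3.6-11.3 mg/kg. Investigator assessed response by RECIST v1.1. Evaluable patients had ≥1 dose plus baseline and ≥1 post-treatment tumor assessment.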

[4] = Phase I plasma pharmacokinetics; type: in vivo, human
[5] = molecular target: human ether-a-go-go-related gene (hERG) potassium channel (Homo sapiens, UniProt Q12809); assay: hERG potassium channel inhibition; type: biochemical
[6] = test system: models of head and neck SCC; conditions: cited from earlier work
[7] = 11q13-amplified (11q-AMP) PDX models of esophageal SCC
[8] = 11q13WT PDX models of esophageal SCC

human ether-a-go-go-related gene (hERG) potassium channel, sequence (Q12809 whole entry): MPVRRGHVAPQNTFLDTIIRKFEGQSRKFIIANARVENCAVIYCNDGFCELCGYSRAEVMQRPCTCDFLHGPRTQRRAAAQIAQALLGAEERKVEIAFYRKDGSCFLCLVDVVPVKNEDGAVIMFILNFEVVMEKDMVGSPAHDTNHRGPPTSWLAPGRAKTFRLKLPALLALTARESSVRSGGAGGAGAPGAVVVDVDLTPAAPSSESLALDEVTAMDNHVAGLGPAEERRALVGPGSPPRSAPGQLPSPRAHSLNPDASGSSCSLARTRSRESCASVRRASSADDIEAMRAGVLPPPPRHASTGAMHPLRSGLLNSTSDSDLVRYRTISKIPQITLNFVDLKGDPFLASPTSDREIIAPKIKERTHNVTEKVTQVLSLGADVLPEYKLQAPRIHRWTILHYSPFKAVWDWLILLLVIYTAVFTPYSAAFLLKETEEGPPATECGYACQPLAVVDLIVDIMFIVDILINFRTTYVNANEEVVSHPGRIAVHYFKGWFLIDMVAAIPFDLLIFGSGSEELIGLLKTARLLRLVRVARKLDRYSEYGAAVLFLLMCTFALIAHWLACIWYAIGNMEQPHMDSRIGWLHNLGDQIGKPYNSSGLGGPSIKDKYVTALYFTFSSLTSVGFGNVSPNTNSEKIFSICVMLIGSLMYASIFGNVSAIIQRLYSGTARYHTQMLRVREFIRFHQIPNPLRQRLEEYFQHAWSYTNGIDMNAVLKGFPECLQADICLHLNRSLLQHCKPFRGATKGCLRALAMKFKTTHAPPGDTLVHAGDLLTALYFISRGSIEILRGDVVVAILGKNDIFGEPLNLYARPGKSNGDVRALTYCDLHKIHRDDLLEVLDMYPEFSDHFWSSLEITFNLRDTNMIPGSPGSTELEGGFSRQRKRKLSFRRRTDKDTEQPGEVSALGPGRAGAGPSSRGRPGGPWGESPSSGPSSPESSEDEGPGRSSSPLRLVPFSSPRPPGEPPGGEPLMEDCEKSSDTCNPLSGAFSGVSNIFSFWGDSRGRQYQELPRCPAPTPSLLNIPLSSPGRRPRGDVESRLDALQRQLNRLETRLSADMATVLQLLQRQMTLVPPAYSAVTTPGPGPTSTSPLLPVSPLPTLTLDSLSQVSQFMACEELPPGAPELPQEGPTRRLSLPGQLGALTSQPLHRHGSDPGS

## O=C1Nc2cc3[nH]nc(-c4ccncc4)c3cc2CN1Cc1ccccc1 [KO-947]
[1]; i.v. days 1, 4, 8, 11, and 15 every 21 days, ≥4-hour infusion
  recommended dose (RP2D): 8.5 mg/kg
[1]; schedule 1 cohort 5, 5.4 mg/kg, grade 3 QTc prolongation and grade 3 retinopathy
  patients who experienced DLTs: 2/6
[1]; schedule 1 cohorts 1-4 (0.45-3.6 mg/kg), six patients
  DLTs: no DLTs
[1]; schedule 2, once weekly, 28-day cycle, 4-hour infusion
  maximum administered dose: 9.6 mg/kg
[1]; schedule 2 cohort 9 (9.6 mg/kg), two patients of six
  DLTs: DLT of QTc prolongation
[1]; schedule 2 cohorts 5-8 (4.8-7.2 mg/kg)
  DLTs: no DLTs
[1]; schedule 3, 21-day cycle
  maximum administered dose: 11.3 mg/kg
[1]; schedule 3 cohort 3, 6.4 mg/kg
  DLTs: One DLT of hypotension
[1]; schedule 3 cohort 4 (8.5 mg/kg, n = 3)
  DLTs: No DLTs
[1]; schedule 3 cohort 5 (11.3 mg/kg), one patient of six
  DLTs: DLT of an infusion-related reaction
[1]; schedule 3 cohorts 1 or 2 (3.6-4.8 mg/kg), six patients
  DLTs: no DLTs
ERK1/2 kinase
  IC50: 0.01 µM
[2]; [7]
  disease control rate: 77%
  overall response rate: 51%
[2]; [8]
  disease control rate: 21%
  overall response rate: 3%
ERK1/2
  inhibition of signaling following washout: > 4 h
[3]; all schedules
  best overall response: stable disease
  complete or partial responses: No complete or partial responses
[3]; schedule 3
  patients discontinued owing to disease progression: 67%
  stable disease as best overall response: 37%
[3]; schedules 1 and 2
  stable disease as best overall response: 15%
[4]; 11.3 mg/kg, cohort 5 of schedule 3, 6-hour infusion, held for ∼4 hours
  plasma concentration: ~3600 ng/mL
[4]; after a single dose, noncompartmental analysis
  dose proportionality of exposure, slope: 1.2
[4]; all dosing schedules
  accumulation: None to minimal accumulation
[4]; human, plasma, intravenous
  half-life: 6.5 to 24 h
[4]; human, plasma, intravenous, 3.6 mg/kg
  half-life: ~6.65 h
[4]; human, plasma, intravenous, 3.6 mg/kg, highest Cmax, 1-hour infusion
  Cmax: 3630 ng/mL
[4]; in vivo
  Vd: moderate
  plasma CL: moderate
[4]; schedules 2 and 3
  time at which Cmax was achieved (near the end of the infusion): ~4 h
[5]
  IC50: 4.4 µM
[5]; overall study
  mean free Cmax relative to hERG IC50: about one-tenth
[6]; 11q-AMP models of head and neck cancer
  antitumor response: Complete responses and tumor regression
[6]; mouse models of head and neck SCC with 11q-AMP
  overall response rate: 56%
[6]; mouse models of head and neck SCC, 11q13WT
  overall response rate: 9%
